According to ChEMBL document CHEMBL2375233, “Cytotoxic phorbol esters of Croton tiglium” (J Nat Prod, 2013):

system: SNU-387; experiment: Cytotoxicity against human SNU387 cells after 48 hrs by MTT assay; format: functional, cell-based; conditions: SNU-387, 48 h
In short: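 SNU387 hepatoma cells (Shanghai Cell Bank) grown in RPMI1640 with 10% FBS, seeded in 96-well plates and exposed to test compounds at various concentrations for 48 h. Viability read by MTT, absorbance at 570 nm. IC50 calculated from concentration-response; samples assayed in triplicate, paclitaxel as positive control.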

Compound	IC50 [µM]
CCCCCCCCCCCC(=O)O[C@@]12[C@H](OC(C)=O)[C@@H](C)[C@@]3(O)[C@@H](C=C(CO)C[C@]4(O)C(=O)C(C)=C[C@@H]34)[C@@H]1C2(C)C	> 10
C/C=C(\C)C(=O)O[C@@H]1[C@@H](C)[C@]2(O)[C@@H]3C=C(C)C(=O)[C@@H]3CC(CO)=C[C@H]2[C@@H]2C(C)(C)[C@]12OC(=O)CCCCCCCCC	> 10
C/C=C(\C)C(=O)O[C@@H]1[C@@H](C)[C@]2(O)[C@@H]3C=C(C)C(=O)[C@@H]3CC(CO)=C[C@H]2[C@@H]2C(C)(C)[C@]12OC(C)=O	> 10
CC(=O)O[C@H]1C(=O)[C@@]2(C)[C@H]([C@H](OC(=O)c3ccccc3)[C@]3(O)C[C@H](OC(=O)[C@H](O)[C@@H](NC(=O)c4ccccc4)c4ccccc4)C(C)=C1C3(C)C)[C@]1(OC(C)=O)CO[C@@H]1C[C@@H]2O [PACLITAXEL]	0.27
CCCCCCCC/C=C\CCCCCCCC(=O)OCC1=C[C@H]2[C@@H]3C(C)(C)[C@]3(OC(C)=O)[C@H](O)[C@@H](C)[C@]2(O)[C@@H]2C=C(C)C(=O)[C@@H]2C1	6.6
C/C=C(\C)C(=O)O[C@@]12[C@H](OC(=O)C(C)CC)[C@@H](C)[C@@]3(O)[C@@H](C=C(CO)C[C@]4(O)C(=O)C(C)=C[C@@H]34)[C@@H]1C2(C)C (stereo not given in full)	> 10
C/C=C(\C)C(=O)O[C@@H]1[C@@H](C)[C@@]2(O)[C@@H](C=C(CO)C[C@]3(O)C(=O)C(C)=C[C@@H]23)[C@@H]2C(C)(C)[C@]12OC(=O)C(C)CC (stereo not given in full)	8.7
C/C=C(\C)C(=O)O[C@@H]1[C@@H](C)[C@@]2(O)[C@@H](C=C(CO)C[C@]3(O)C(=O)C(C)=C[C@@H]23)[C@@H]2C(C)(C)[C@]12OC(=O)C(C)C	> 10
CCCCCCCC/C=C\CCCCCCCC(=O)OCC1=C[C@H]2[C@@H]3C(C)(C)[C@]3(OC(C)=O)[C@H](O)[C@@H](C)[C@]2(O)[C@@H]2C=C(C)C(=O)[C@@]2(O)C1	1.2
C/C=C(\C)C(=O)O[C@@H]1[C@@H](C)[C@]2(O)[C@@H]3C=C(C)C(=O)[C@@H]3CC(CO)=C[C@H]2[C@@H]2C(C)(C)[C@]12OC(=O)C(C)C	> 10
CCCCCCCCCCCC(=O)O[C@@]12[C@H](OC(=O)C(C)CC)[C@@H](C)[C@@]3(O)[C@@H](C=C(CO)C[C@]4(O)C(=O)C(C)=C[C@@H]34)[C@@H]1C2(C)C (stereo not given in full)	> 10
C/C=C(\C)C(=O)O[C@@H]1[C@@H](C)[C@]2(O)[C@@H]3C=C(C)C(=O)[C@@H]3CC(CO)=C[C@H]2[C@@H]2C(C)(C)[C@]12OC(=O)Cc1ccccc1	> 10
C/C=C(\C)C(=O)O[C@@H]1[C@@H](C)[C@]2(O)[C@@H]3C=C(C)C(=O)[C@@H]3CC(CO)=C[C@H]2[C@@H]2C(C)(C)[C@]12OC(=O)C(C)CC (stereo not given in full)	> 10
CCCCC/C=C\C/C=C\CCCCCCCC(=O)OCC1=C[C@H]2[C@@H]3C(C)(C)[C@]3(OC(C)=O)[C@H](O)[C@@H](C)[C@]2(O)[C@@H]2C=C(C)C(=O)[C@@]2(O)C1	3.4
C/C=C(\C)C(=O)O[C@@H]1[C@@H](C)[C@@]2(O)[C@@H](C=C(CO)C[C@]3(O)C(=O)C(C)=C[C@@H]23)[C@@H]2C(C)(C)[C@]12OC(=O)CC	> 10.2
CCCCCCCCCCCCCCCC(=O)O[C@@H]1[C@@H](C)[C@@]2(O)[C@@H](C=C(CO)C[C@]3(O)C(=O)C(C)=C[C@@H]23)[C@@H]2C(C)(C)[C@]12OC(C)=O	> 10
CCC(C)C(=O)O[C@@H]1[C@@H](C)[C@@]2(O)[C@@H](C=C(CO)C[C@]3(O)C(=O)C(C)=C[C@@H]23)[C@@H]2C(C)(C)[C@]12OC(=O)C(C)C (stereo not given in full)	> 10
CCCCC/C=C\C/C=C\CCCCCCCC(=O)OCC1=C[C@H]2[C@@H]3C(C)(C)[C@]3(OC(C)=O)[C@H](O)[C@@H](C)[C@]2(O)[C@@H]2C=C(C)C(=O)[C@@H]2C1	8.1
CCCCCCCCCCCCCC(=O)O[C@@H]1[C@@H](C)[C@@]2(O)[C@@H](C=C(CO)C[C@]3(O)C(=O)C(C)=C[C@@H]23)[C@@H]2C(C)(C)[C@]12OC(C)=O [PHORBOL MYRISTATE ACETATE]	> 10
CCCCCCCCCC(=O)O[C@@]12[C@H](OC(C)=O)[C@@H](C)[C@@]3(O)[C@@H](C=C(CO)C[C@]4(O)C(=O)C(C)=C[C@@H]34)[C@@H]1C2(C)C	> 10
